Results from paper PMC11302324 (RSC Advances, 2024).

What was measured:
[1] = system: prostate carcinoma (PC-3); test: In vitro cytotoxicity, MTT assay; format: cell-based; conditions: Homo sapiens, read-out: In vitro cytotoxicity IC50 PC-3
Method in brief: (§1)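 Cells seeded at 1×10^5 cells per ml and grown 24 h at 37 °C to a monolayer, then washed twice. Two-fold dilutions of test compound in RPMI with 2% serum; medium-only control wells; doxorubicin positive control. Morphology checked, then MTT stock (5 mg ml⁻¹ in PBS) added and incubated 1-5 h (37 °C, 5% CO₂). Formazan dissolved in DMSO; OD 560 nm minus 620 nm; mean of three determinations; one-way ANOVA.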

[2] = system: colorectal carcinoma (HCT-116); test: In vitro cytotoxicity, MTT assay; format: cell-based; conditions: Homo sapiens, HCT-116, read-out: In vitro cytotoxicity IC50 HCT-116
Method in brief: as §1

CK2 kinase = CK2 kinase (Homo sapiens, UniProt P68400); test: CK2 kinase enzyme inhibitory assay; format: biochemical
Chain of CK2 kinase (P68400 whole entry): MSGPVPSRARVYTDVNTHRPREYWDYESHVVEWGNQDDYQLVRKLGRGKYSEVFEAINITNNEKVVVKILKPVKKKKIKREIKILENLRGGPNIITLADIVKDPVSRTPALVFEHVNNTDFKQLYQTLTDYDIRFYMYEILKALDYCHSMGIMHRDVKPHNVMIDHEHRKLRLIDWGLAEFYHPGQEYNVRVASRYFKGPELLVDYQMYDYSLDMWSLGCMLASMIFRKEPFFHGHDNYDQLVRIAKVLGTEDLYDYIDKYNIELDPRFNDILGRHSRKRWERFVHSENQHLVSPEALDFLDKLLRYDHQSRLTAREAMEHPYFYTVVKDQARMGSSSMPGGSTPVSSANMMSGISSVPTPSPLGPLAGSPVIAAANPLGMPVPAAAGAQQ

[3] = system: hepatocellular carcinoma (HepG-2); test: In vitro cytotoxicity, MTT assay; format: cell-based; conditions: Homo sapiens, HepG2, read-out: In vitro cytotoxicity IC50 HePG2
Method in brief: as §1

[4] = system: HepG-2, PC-3, and HCT-116 cell lines; test: In vitro cytotoxicity, MTT assay, stated for the three cell lines together; format: cell-based, human
Method in brief: as §1

| SMILES | IC50 [1] [µM] | IC50 [2] [µM] | IC50 (CK2 kinase) [µM] | activity against CK2 kinase (in words) (CK2 kinase; compared with 5b) | IC50 [3] [µM] | cytotoxicity towards three cell lines (in words) [4] |
| --- | --- | --- | --- | --- | --- | --- |
| COC(=O)[C@@H](NC(=O)CNC(=O)COc1ccc2c(C)cc(=O)oc2c1)c1ccccc1 [Compound 7c, (S)-Methyl2-{2-{2-[(4-methyl-2-oxo-2H-chromen-7-yl)oxy]acetamido}acetamido}-2-phenylacetate] | 16.1 ± 4.6 | 16 ± 4.1 | 0.461 ± 0.02 | less active | 34.1 ± 4.2 |  |
| COC(=O)CNC(=O)CNC(=O)COc1ccc2c(C)cc(=O)oc2c1 [Compound 7a, Methyl 2-{2-[2-[(4-methyl-2-oxo-2H-chromen-7-yl)oxy]acetamido]acetamido}acetate] | 172.3 ± 1.4 | 137 ± 2.4 |  |  | 174 ± 3.4 |  |
| COC(=O)[C@H](CC(C)C)NC(=O)COc1ccc2c(C)cc(=O)oc2c1 [Compound 5b, (S)-Methyl-4-methyl-2-{2-[(4-methyl-2-oxo-2H-chromen-7-yl)oxy]acetamido}pentanoate] | 59.7 ± 4.2 | 35.1 ± 2.8 | 0.117 ± 0.005 |  | 42.16 ± 0.3 |  |
| Cc1cc(=O)oc2cc(OCC(=O)NCC(=O)NN)ccc12 [Compound 6, N-(2-Hydrazinyl-2-oxoethyl)-2-[(4-methyl-2-oxo-2H-chromen-7-yl)oxy]acetamide] | 168 ± 4.3 | 171 ± 4.2 |  |  | 168 ± 4.4 |  |
| COc1cccc2c1C(=O)c1c(O)c3c(c(O)c1C2=O)C[C@@](O)(C(=O)CO)C[C@@H]3O[C@H]1C[C@H](N)[C@H](O)[C@H](C)O1 [Doxorubicin, reference compound] | 57.3 ± 0.6 | 61.01 ± 0.3 |  |  | 108 ± 0.6 |  |
| COC(=O)[C@@H](CC(C)C)NC(=O)CNC(=O)CNC(=O)COc1ccc2c(C)cc(=O)oc2c1 [Compound 9b, (R)-Methyl4-methyl-2-{2-{2-{2-[(4-methyl-2-oxo-2H-chromen-7-yl)oxy]acetamido}acetamido}acetamido}pentanoate] | 85.5 ± 0.4 | 169.1 ± 0.3 |  |  | 298.8 ± 0.3 | relatively weak cytotoxicity |
| COC(=O)[C@@H](NC(=O)COc1ccc2c(C)cc(=O)oc2c1)c1ccccc1 [Compound 5c, (S)-Methyl 2-{2-[(4-methyl-2-oxo-2H-chromen-7-yl)oxy]acetamido}-2-phenylacetate] | 174 ± 1.8 | 124 ± 4.4 |  |  | 154 ± 2.1 |  |
